Measurements reported in ChEMBL document CHEMBL1130037, “Synthesis and pharmacological properties of a close analogue of an antithrombotic pentasaccharide (SR 90107A/ORG 31540)” (J Med Chem, 1997).

Columns and labels:
Rattus norvegicus = experiment: In vivo antithrombotic activity was determined in rats; assay type: functional
In short: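 Stasis plus hypercoagulability venous thrombosis in male Sprague-Dawley rats (250-300 g) under pentobarbitone (30 mg/kg ip). Compounds given iv (penile vein) 5 min before human tissue factor (1 ng/kg iv over 30 s). Vena cava ligated 10 s later for 20 min; thrombus dried and weighed. ED50 = 50% thrombus weight reduction; mean with 95% CI, n = 6.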

[1] = molecular target: Coagulation factor X (Homo sapiens) (UniProt P00742); experiment: Inhibition of blood coagulation factor Xa was determined by AT III.
In short: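 Amidolytic assay in buffer: factor Xa (7.5 nkat/mL) incubated 2 min at 37 °C with AT III (0.5 unit/mL) and oligosaccharide at various concentrations in 20 mM Tris/maleate pH 7.4, 150 mM NaCl. Residual Xa measured with S-2222 (1 mM stock); stopped after 2 min with acetic acid, A405 read. Activity versus calibrated standard; mean ± SEM, n = 3.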

[2] = Elimination half life was determined.; assay type: ADME
In short: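 Rats with jugular catheter (pentobarbitone anesthesia), recovered overnight, received 100 nmol/kg iv bolus. Citrated blood collected; plasma levels measured by anti-factor Xa activity using each compound as its own reference. Half-life from slope of terminal phase; mean ± SEM, n = 4.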

Antithrombin-III = Antithrombin-III (Homo sapiens, UniProt P01008); experiment: Dissociation constant for Antithrombin-III
In short: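 Intrinsic protein fluorescence titration at 37 °C with stirring; oligosaccharides added to Tris-HCl 0.01 M pH 7.0, 0.15 M NaCl containing 5–60 nM human AT III (purified). Complex concentrations calculated assuming 1:1 stoichiometry; KD from Scatchard analysis. Mean ± SEM, n = 3.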

Prothrombin = Prothrombin (Homo sapiens, UniProt P00734); experiment: Inhibition of Thrombin generation was determined; assay type: functional
In short: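 Thrombin generation in human defibrinated platelet-poor citrated plasma at 37 °C. Cuvette held rabbit brain thromboplastin (amount giving 90 s Quick time), S-2222 (1.6 mM stock), compound in Tris-HCl pH 7.35, and CaCl2 (0.25 M stock). Plasma addition started the reaction; A405 followed 20 min. IC50 from area under curve by four-parameter logistic fit; mean with 95% CI, n = 3.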

Chain of Antithrombin-III (P01008 whole entry): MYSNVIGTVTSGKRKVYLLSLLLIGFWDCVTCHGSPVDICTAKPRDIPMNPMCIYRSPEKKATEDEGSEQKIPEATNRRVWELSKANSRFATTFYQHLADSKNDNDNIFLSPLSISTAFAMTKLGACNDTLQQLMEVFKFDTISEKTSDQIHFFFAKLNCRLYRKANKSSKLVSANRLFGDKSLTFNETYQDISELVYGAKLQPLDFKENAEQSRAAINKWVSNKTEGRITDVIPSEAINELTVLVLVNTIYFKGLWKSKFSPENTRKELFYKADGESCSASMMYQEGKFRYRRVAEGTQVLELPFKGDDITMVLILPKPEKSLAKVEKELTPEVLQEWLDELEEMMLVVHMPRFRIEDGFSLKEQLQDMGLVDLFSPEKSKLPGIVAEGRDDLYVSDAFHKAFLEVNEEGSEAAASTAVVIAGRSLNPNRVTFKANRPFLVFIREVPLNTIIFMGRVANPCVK
Chain of Coagulation factor X (Homo sapiens) (P00742 41-179 limits assumed): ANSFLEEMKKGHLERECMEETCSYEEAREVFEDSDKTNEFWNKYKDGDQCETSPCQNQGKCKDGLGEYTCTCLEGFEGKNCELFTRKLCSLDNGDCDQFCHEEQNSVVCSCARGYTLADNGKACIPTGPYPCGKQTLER
Chain of Coagulation factor X (Homo sapiens) (P00742 235-488 limits assumed): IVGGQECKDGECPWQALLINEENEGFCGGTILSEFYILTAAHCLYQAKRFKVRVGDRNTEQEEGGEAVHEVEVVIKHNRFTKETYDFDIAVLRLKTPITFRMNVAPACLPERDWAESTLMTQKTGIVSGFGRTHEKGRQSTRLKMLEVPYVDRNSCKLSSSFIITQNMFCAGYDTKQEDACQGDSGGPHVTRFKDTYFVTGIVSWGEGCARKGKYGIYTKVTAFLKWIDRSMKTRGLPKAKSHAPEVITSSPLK

Activity [1]: 850 U/mg
half-life [2]: 42 min
Kd (Antithrombin-III): 58 nM
IC50 (Prothrombin): 130 nM
SMILES: O=C([O-])C1O[C@@H](O[C@H]2C(O)C(NS(=O)(=O)[O-])[C@@H](O)O[C@H]2COS(=O)(=O)[O-])C(NS(=O)(=O)[O-])[C@@H](O)[C@@H]1O[C@@H]1OC(COS(=O)(=O)[O-])[C@@H](O[C@@H]2O[C@@H](C(=O)[O-])[C@@H](O[C@H]3O[C@@H](COS(=O)(=O)[O-])[C@@H](O)C(O)C3NS(=O)(=O)[O-])C(O)C2O)[C@H](OS(=O)(=O)[O-])C1OS(=O)(=O)[O-].[Na+].[Na+].[Na+].[Na+].[Na+].[Na+].[Na+].[Na+].[Na+].[Na+] (stereo not given in full)
ED50 (Rattus norvegicus): 0.081 mg/kg
